Data on nine compounds can be found in ChEMBL document CHEMBL4396889, “From Inhibition to Degradation: Targeting the Antiapoptotic Protein Myeloid Cell Leukemia 1 (MCL1)” (J Med Chem, 2019).

What is called half-life is the time in which the quantity being followed falls by half. A low value points to rapid decline. The Kd is the concentration at which binding is half-saturated. Read a low Kd as higher affinity.

Data set [1] deals with T1, Protein cereblon/Induced myeloid leukemia cell differentiation protein Mcl-1 (Homo sapiens) (UniProt Q07820+Q96SW2). Nature of the data set: Protac activity at Cereblon/MCL1 in human OPM2 cells after 48 hrs by immunoblot analysis. The format is cell-based. Put shortly:
(§1)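 OPM2 multiple myeloma cells, wild type or CRBN-knockout, were treated for 48 h with degrader or DMSO vehicle. MCL1 long and short isoforms were detected by immunoblot and levels compared with DMSO controls.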
For orientation: A western blot detects proteins with antibodies after separation by electrophoresis.

Data set [2] has as its target T1, Protein cereblon/Induced myeloid leukemia cell differentiation protein Mcl-1 (Homo sapiens). Kind of data set: Protac activity at Cereblon/MCL1 in human HeLa cell lysate assessed as MCL1 degradation incubated for 3 hrs by SDS-PAGE/immunoblot analysis. The format is subcellular.
Data set [3] deals with Protein cereblon/Bromodomain-containing protein 4 (Homo sapiens) (UniProt O60885+Q96SW2). Kind of data set: Protac activity at Cereblon/BRD4 in human OPM2 cell lysate assessed as induction of BRD4 polyubiquitination incubated for 3 hrs by SDS-PAGE/immunoblot analysis. The format is subcellular. Put shortly: (§2)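 In vitro ubiquitinylation reactions; the target (MCL1 or BRD4) was then immunoprecipitated and the immunoprecipitate immunoblotted for ubiquitin.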
Chain of Protein cereblon/Bromodomain-containing protein 4 (Homo sapiens) (Q96SW2 whole entry, looked up, other chains not shown): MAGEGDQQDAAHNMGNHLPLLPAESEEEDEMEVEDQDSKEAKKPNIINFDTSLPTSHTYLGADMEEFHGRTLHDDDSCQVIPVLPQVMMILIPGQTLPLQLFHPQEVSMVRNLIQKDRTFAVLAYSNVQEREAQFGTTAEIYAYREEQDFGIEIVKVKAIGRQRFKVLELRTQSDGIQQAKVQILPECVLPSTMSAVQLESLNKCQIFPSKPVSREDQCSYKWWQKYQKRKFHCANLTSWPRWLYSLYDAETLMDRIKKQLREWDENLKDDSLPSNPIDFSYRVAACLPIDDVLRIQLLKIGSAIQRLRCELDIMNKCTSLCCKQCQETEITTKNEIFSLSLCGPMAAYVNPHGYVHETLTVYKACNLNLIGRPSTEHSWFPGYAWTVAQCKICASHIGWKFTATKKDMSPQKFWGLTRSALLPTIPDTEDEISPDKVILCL

For data set [4], the target named is T1, Protein cereblon/Induced myeloid leukemia cell differentiation protein Mcl-1 (Homo sapiens). Kind of data set: Protac activity at Cereblon/MCL1 in human OPM2 cell lysate assessed as induction of MCL1 polyubiquitination incubated for 3 hrs by SDS-PAGE/immunoblot analysis. The format is subcellular. The gist of the method: as §2
The target is the same in data set [5]. Kind of data set: Protac activity at Cereblon/MCL1 short isoform in wild type human OPM2 cells assessed as MCL1 short isoform abundance at 250 nM after 48 hrs by immunoblot analysis relative to control. The format is cell-based. Put shortly:
(§3)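 OPM2 wild-type cells, run alongside the CRBN-/- line, were treated for 48 h with compound or DMSO. The MCL1 long and short isoforms were then measured by immunoblot against the DMSO control.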

Data set [6] has the same target. Kind of data set: Protac activity at Cereblon/MCL1 long isoform in wild type human OPM2 cells at 100 nM after 48 hrs by immunoblot analysis relative to control. The class given is cell-based. The gist of the method: as §1
Data set [7] deals with T2, Induced myeloid leukemia cell differentiation protein Mcl-1 (Homo sapiens, UniProt Q07820). Nature of the data set: Induction of MCL1 short isoform degradation in CRBN-/- human OPM2 cells assessed as protein abundance at 500 nM after 48 hrs by immunoblot analysis relative to control. The format is cell-based. Put shortly: as §1
T2 sequence (Q07820 whole entry, canonical isoform): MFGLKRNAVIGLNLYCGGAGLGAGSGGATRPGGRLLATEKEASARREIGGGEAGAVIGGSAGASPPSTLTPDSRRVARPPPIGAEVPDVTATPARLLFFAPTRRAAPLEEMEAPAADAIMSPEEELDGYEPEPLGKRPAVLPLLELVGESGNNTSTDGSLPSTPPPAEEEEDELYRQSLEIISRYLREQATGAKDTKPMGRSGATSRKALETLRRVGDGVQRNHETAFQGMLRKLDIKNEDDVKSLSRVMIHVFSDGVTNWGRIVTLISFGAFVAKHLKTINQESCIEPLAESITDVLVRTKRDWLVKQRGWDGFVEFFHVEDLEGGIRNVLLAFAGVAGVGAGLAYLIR
Data set [8] can be described thus: Half-life in human liver microsome pre-incubated for 10 mins followed by addition of NADPH regenerating system after 5 to 60 mins by LC/MS/MS analysis. The format is ADME. The note with it: liver microsomes. (Liver microsomes are a subcellular fraction often used to study metabolism.)
Data set [9] deals with T2, Induced myeloid leukemia cell differentiation protein Mcl-1. Kind of data set: Induction of MCL1 long isoform degradation in CRBN-/- human OPM2 cells assessed as protein abundance at 500 nM after 48 hrs by immunoblot analysis relative to control. The format is cell-based. Put shortly: as §1
Data set [10] has the same target. Kind of data set: Induction of MCL1 long isoform degradation in CRBN-/- human OPM2 cells assessed as protein abundance at 100 nM after 48 hrs by immunoblot analysis relative to control. The class given is cell-based. Put shortly: as §1
Data set [11] deals with T1, Protein cereblon/Induced myeloid leukemia cell differentiation protein Mcl-1 (Homo sapiens). Kind of data set: Protac activity at Cereblon/MCL1 short isoform in wild type human OPM2 cells assessed as MCL1 short isoform abundance at 500 nM after 48 hrs by immunoblot analysis relative to control. The format is cell-based. The gist of the method: as §3
For data set [12] the target is unchanged. Nature of the data set: Protac activity at Cereblon/MCL1 short isoform in wild type human OPM2 cells assessed as MCL1 short isoform abundance at 50 nM after 48 hrs by immunoblot analysis relative to control. The class given is cell-based. The gist of the method:
as §3

Data set [13] has the same target. Nature of the data set: Protac activity at Cereblon/MCL1 long isoform in wild type human OPM2 cells assessed as protein abundance at 50 nM after 48 hrs by immunoblot analysis relative to control. The class given is cell-based. Put shortly:
as §1

Data set [14] has as its target T2, Induced myeloid leukemia cell differentiation protein Mcl-1. Nature of the data set: Binding affinity to His-tagged biotinylated human MCL1 by surface plasmon resonance method. For orientation: In SPR one partner is held on a chip, and binding of the other changes the refractive index at the surface.
For data set [15] the target is unchanged. Kind of data set: Induction of MCL1 short isoform degradation in CRBN-/- human OPM2 cells assessed as protein abundance at 250 nM after 48 hrs by immunoblot analysis relative to control. The class given is cell-based. The gist of the method: as §1
Data set [16] has the same target. Nature of the data set: Induction of MCL1 short isoform degradation in CRBN-/- human OPM2 cells assessed as protein abundance at 100 nM after 48 hrs by immunoblot analysis relative to control. The class given is cell-based. Put shortly:
as §1

Data set [17] has the same target. Nature of the data set: Induction of MCL1 short isoform degradation in CRBN-/- human OPM2 cells assessed as protein abundance at 50 nM after 48 hrs by immunoblot analysis relative to control. The format is cell-based. The gist of the method:
as §1

For data set [18], the target named is T1, Protein cereblon/Induced myeloid leukemia cell differentiation protein Mcl-1 (Homo sapiens). Nature of the data set: Protac activity at Cereblon/MCL1 long isoform in wild type human OPM2 cells at 250 nM after 48 hrs by immunoblot analysis relative to control. The class given is cell-based. The gist of the method: as §1
Data set [19] shares this target. Kind of data set: Protac activity at Cereblon/MCL1 short isoform in wild type human OPM2 cells assessed as MCL1 short isoform abundance at 100 nM after 48 hrs by immunoblot analysis relative to control. The class given is cell-based. The gist of the method:
as §3

Data set [20] shares this target. Nature of the data set: Protac activity at Cereblon/MCL1 long isoform in wild type human OPM2 cells at 500 nM after 48 hrs by immunoblot analysis relative to control. The class given is cell-based. The gist of the method:
as §1

The target in data set [21] is T2, Induced myeloid leukemia cell differentiation protein Mcl-1. Nature of the data set: Induction of MCL1 long isoform degradation in CRBN-/- human OPM2 cells assessed as protein abundance at 50 nM after 48 hrs by immunoblot analysis relative to control. The class given is cell-based. Put shortly: as §1
Data set [22] has the same target. Kind of data set: Induction of MCL1 long isoform degradation in CRBN-/- human OPM2 cells assessed as protein abundance at 250 nM after 48 hrs by immunoblot analysis relative to control. The class given is cell-based. Put shortly:
as §1

For data set [23] the target is unchanged. Nature of the data set: Binding affinity to MCL1 short isoform in human OPM2 incubated overnight using biotin labelled compound by streptavidin based immunoprecipitation method.
Data set [24] has the same target. Nature of the data set: Binding affinity to MCL1 long isoform in human OPM2 incubated overnight using biotin labelled compound by streptavidin based immunoprecipitation method.

The structures appear in SMILES notation. Activity calls are given as the source filed them. The calls are words filed in the database; no cut-off is given here.

T1 sequence (Q07820 whole entry, looked up, canonical isoform): as the sequence (Q07820 whole entry, canonical isoform) above
T1 sequence (Q96SW2 whole entry, looked up, canonical isoform): as the sequence (Q96SW2 whole entry, looked up, other chains not shown) above

Consider `Cc1nn(C)c(COc2ccc(N3CCN(C(=O)COc4cccc5c4C(=O)N(C4CCC(=O)NC4=O)C5=O)CC3)cc2)c1-c1cccc2c(CCCOc3cccc4ccccc34)c(C(=O)O)n(CCN3CCOCC3)c12` (stereo unspecified), for which the result in [1] and in [2] was inactive.

Consider `Cc1sc2c(c1C)C(c1ccc(Cl)cc1)=N[C@@H](CC(=O)NCCCCNC(=O)COc1cccc3c1C(=O)N(C1CCC(=O)NC1=O)C3=O)c1nnc(C)n1-2` (stereo partly specified), for which the result in data set [3] was Active.

Consider `Cc1nn(C)c(COc2ccc(N3CCN(S(=O)(=O)N(C)C)CC3)cc2)c1-c1cccc2c(CCCOc3cccc4ccccc34)c(C(=O)O)n(CCN3CCN(C(=O)CCC(=O)NCCCOCCOCCOCCCNC(=O)COc4cccc5c4C(=O)N(C4CCC(=O)NC4=O)C5=O)CC3)c12` (stereo unspecified), for which, in data set [4], the result was Active.

Consider `Cc1nn(C)c(COc2ccc(N3CCN(C(=O)CCC(=O)NCCCOCCOCCOCNC(=O)COc4cccc5c4C(=O)N(C4CCC(=O)NC4=O)C5=O)CC3)cc2)c1-c1cccc2c(CCCOc3cccc4ccccc34)c(C(=O)O)n(CCN3CCOCC3)c12` (stereo unspecified), for which the result in [1] and in data set [2] was inactive.

For `Cc1nn(C)c(COc2ccc(N3CCN(S(=O)(=O)N(C)C)CC3)cc2)c1-c1cccc2c(CCCOc3cccc4ccccc34)c(C(=O)NCCCCNC(=O)COc3cccc4c3C(=O)N(C3CCC(=O)NC3=O)C4=O)n(CCN3CCOCC3)c12` (stereo unspecified), the outcome in data set [2] was inactive.

On to `Cc1nn(C)c(COc2ccc(N3CCN(S(=O)(=O)N(C)C)CC3)cc2)c1-c1cccc2c(CCCOc3cccc4ccccc34)c(C(=O)O)n(CCN3CCOCC3)c12`, for which the Activity in data set [5] was determined as 287%; in data set [6] it was 195%; in [7], 286%; in [9], 183%; in [10], 152%; in data set [11], 374%. For the same compound, the Activity in data set [12] was 110%; in data set [13] it was 140%; in [15], 154%; in data set [16], 111%; in data set [17] it was 100%; in [18], 237%. For the same compound, the Activity in data set [19] amounted to 148%; in [20] it was 275%; in data set [21], 140%; in data set [22] it was 162%. Besides, in data set [8], the half-life is 21.7 min. This compound also had an equilibrium dissociation constant (Kd) in data set [14] of 19 nM.

For `Cc1nn(C)c(COc2ccc(N3CCN(S(=O)(=O)N(C)C)CC3)cc2)c1-c1cccc2c(CCCOc3cccc4ccccc34)c(C(=O)O)n(CCN3CCN(C(=O)CCCC[C@@H]4SC[C@@H]5NC(=O)N[C@@H]54)CC3)c12`, the result in data set [23] and in data set [24] was Active.

On to `Cc1nn(C)c(COc2ccc(N3CCN(C(=O)CCCNC(=O)COc4cccc5c4C(=O)N(C4CCC(=O)NC4=O)C5=O)CC3)cc2)c1-c1cccc2c(CCCOc3cccc4ccccc34)c(C(=O)O)n(CCN3CCOCC3)c12` (stereo unspecified), for which the result in data set [1] and in data set [2] was inactive.

On to `Cc1nn(C)c(COc2ccc(N3CCN(C(=O)CCC(=O)NCCCOCCOCCOCCCNC(=O)CCCC[C@@H]4SC[C@@H]5NC(=O)N[C@@H]54)CC3)cc2)c1-c1cccc2c(CCCOc3cccc4ccccc34)c(C(=O)O)n(CCN3CCOCC3)c12`, for which the result in data set [23] and in data set [24] was Active.
